# Assay results: ChEMBL document CHEMBL3616436, “Synthesis, cytotoxicity and antimicrobial activity of thiourea derivatives incorporating 3-(trifluoromethyl)phenyl moiety” (Eur J Med Chem, 2015)
# Activity calls are given as the source filed them. The rule behind the calls is not given here.
# How the values were obtained:
# Staphylococcus aureus [1] = assay: Antimicrobial activity against hospital methicillin-resistant Staphylococcus aureus 573/11 after 18 hrs by twofold serial microdilution method; format: functional; conditions: 573/11, 18 h
# How it was run: (§1)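 Twofold serial microdilution in Mueller-Hinton broth. Compound stock was made in DMSO and diluted in sterile water. Tested range was 0.125–512 µg/mL. Final inoculum was 10^5 CFU/mL. Plates were incubated 18 h at 35 °C. MIC is the lowest concentration preventing visible growth.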
# Staphylococcus aureus [2] = assay: Antimicrobial activity against hospital methicillin-resistant Staphylococcus aureus 522/11 after 18 hrs by twofold serial microdilution method; format: functional; conditions: 522/11, 18 h; how it was run: as §1
# Bacillus subtilis = assay: Antimicrobial activity against Bacillus subtilis ATCC 6633 at 400 ug after 18 hrs by disc-diffusion method; format: functional; conditions: ATCC 6633, 18 h, read-out: IZ
# How it was run: (§2)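 Disc diffusion on Mueller-Hinton II agar per CLSI; 9 mm paper discs loaded with 400 µg compound from DMSO solution, dried, placed on agar; growth inhibition zone diameter read after 18 h at 35°C.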
# Proteus vulgaris = assay: Antimicrobial activity against Proteus vulgaris NCTC 4635 at 400 ug after 18 hrs by disc-diffusion method; format: functional; conditions: for zone of inhibition at 400 µg/disc: NCTC 4635, 18 h, read-out: IZ; how it was run: as §2
# [3] = tested on: Staphylococcus epidermidis; assay: Antimicrobial activity against hospital methicillin-resistant Staphylococcus epidermidis 31/04 after 18 hrs by twofold serial microdilution method; format: functional; conditions: 31/04, 18 h; how it was run: as §1
# Staphylococcus aureus [4] = assay: Antimicrobial activity against hospital methicillin-resistant Staphylococcus aureus 81/05 after 18 hrs by twofold serial microdilution method; format: functional; conditions: 81/05, 18 h; how it was run: as §1
# Staphylococcus aureus [5] = assay: Antimicrobial activity against hospital methicillin-resistant Staphylococcus aureus 57/05 after 18 hrs by twofold serial microdilution method; format: functional; conditions: 57/05, 18 h; how it was run: as §1
# [6] = tested on: Staphylococcus epidermidis; assay: Antimicrobial activity against Staphylococcus epidermidis ATCC 12228 at 400 ug after 18 hrs by disc-diffusion method; format: functional; conditions: ATCC 12228, 18 h, read-out: IZ; how it was run: as §2
# [7] = tested on: Staphylococcus epidermidis; assay: Antimicrobial activity against hospital methicillin-resistant Staphylococcus epidermidis 16/04 after 18 hrs by twofold serial microdilution method; format: functional; conditions: 16/04, 18 h; how it was run: as §1
# Staphylococcus aureus [8] = assay: Antimicrobial activity against Staphylococcus aureus ATCC 25923 at 400 ug after 18 hrs by disc-diffusion method; format: functional; conditions: ATCC 25923, 18 h, read-out: IZ; how it was run: as §2
# Staphylococcus aureus [9] = assay: Antimicrobial activity against Staphylococcus aureus NCTC 4163 at 400 ug after 18 hrs by disc-diffusion method; format: functional; conditions: NCTC 4163, 18 h, read-out: IZ; how it was run: as §2
# Micrococcus luteus = assay: Antimicrobial activity against Micrococcus luteus ATCC 9341 at 400 ug after 18 hrs by disc-diffusion method; format: functional; conditions: ATCC 9341, 18 h, read-out: IZ; how it was run: as §2
# Staphylococcus aureus [10] = assay: Antimicrobial activity against Staphylococcus aureus ATCC 25923 after 18 hrs by twofold serial microdilution method; format: functional; conditions: ATCC 25923, 18 h
# Enterococcus hirae = assay: Antimicrobial activity against Enterococcus hirae ATCC 10541 at 400 ug after 18 hrs by disc-diffusion method; format: functional; conditions: ATCC 10541, 18 h, read-out: IZ; how it was run: as §2
# Staphylococcus aureus [11] = assay: Antimicrobial activity against Staphylococcus aureus ATCC 29213 at 400 ug after 18 hrs by disc-diffusion method; format: functional; conditions: ATCC 29213, 18 h, read-out: IZ; how it was run: as §2
# [12] = tested on: Staphylococcus epidermidis; assay: Antimicrobial activity against hospital methicillin-resistant Staphylococcus epidermidis 63/04 after 18 hrs by twofold serial microdilution method; format: functional; conditions: 63/04, 18 h; how it was run: as §1
# [13] = tested on: Staphylococcus epidermidis; assay: Antimicrobial activity against Staphylococcus epidermidis ATCC 35984 at 400 ug after 18 hrs by disc-diffusion method; format: functional; conditions: ATCC 35984, 18 h, read-out: IZ; how it was run: as §2
# Bacillus cereus = assay: Antimicrobial activity against Bacillus cereus ATCC 11778 at 400 ug after 18 hrs by disc-diffusion method; format: functional; conditions: ATCC 11778, 18 h, read-out: IZ; how it was run: as §2
# Vaccinia virus = assay: Antiviral activity against Human Vaccinia virus ATCC VR-1549 infected in African green monkey Vero 76 cells assessed as reduction of virus-plaque formation after 3 days by crystal violet staining; format: functional, organism-based; conditions: Orthopoxvirus vaccinia, ATCC VR-1549, Vero, 72 h
# [14] = Cytotoxicity against bovine MDBK cells assessed as cell viability after 48 to 96 hrs by MTT assay; format: cell-based, Bos taurus; conditions: cattle
# [15] = tested on: Mycobacterium tuberculosis; assay: Antimycobacterial activity against Mycobacterium tuberculosis H37Rv ATCC 25618; format: functional
# How it was run: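 Classical test-tube successive-dilution method in Youmans' modification of Proskauer and Beck liquid medium with 10% bovine serum. Inoculum came from 14-day cultures. DMSO stock was 10 mg/mL, diluted geometrically in medium. Tubes were incubated at 37 °C. Concentrations tested were 3.1, 6.2, 12.5, 25, 50 and 100 µg/ml. MIC is the minimum concentration inhibiting growth relative to compound-free tubes.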
# Yellow fever virus = assay: Antiviral activity against Yellow fever virus 17D infected in BHK cells assessed as protection against virus-induced cytopathogenicity after 3 to 4 days by MTT assay; format: functional, cell-based
# [16] = Cytotoxicity against BHK cells assessed as cell viability after 48 to 96 hrs by MTT assay; format: cell-based, Mesocricetus auratus; conditions: hamster
# [17] = Cytotoxicity against African green monkey Vero 76 cells assessed as cell viability after 48 to 96 hrs by crystal violet staining; format: cell-based; conditions: chlorocebus sabaeus
# [18] = tested on: Vesicular stomatitis virus; assay: Antiviral activity against Vesicular stomatitis virus ATCC VR 1540 infected in African green monkey Vero 76 cells assessed as reduction of virus-plaque formation after 2 days by crystal violet staining; format: functional, organism-based; conditions: ATCC VR 1540, Vero, 48 h
# [19] = tested on: Staphylococcus epidermidis; assay: Ratio of ciprofloxacin MIC to compound MIC for hospital methicillin-resistant Staphylococcus epidermidis 62/04 after 18 hrs by twofold serial microdilution method; format: functional
# How it was run: (§3)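 Ratio of MICs for ciprofloxacin and test agent, each from twofold serial broth microdilution in Mueller-Hinton broth following CLSI guidelines. DMSO stock was diluted in sterile water to 0.125–512 µg/mL, with a final inoculum of 10^5 CFU/mL.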
# Coxsackievirus B5 = assay: Antiviral activity against Human coxsackievirus B5 ATCC VR-29 infected in African green monkey Vero 76 cells assessed as reduction of virus-plaque formation after 3 days by crystal violet staining; format: functional, organism-based; conditions: Enterovirus B, ATCC VR-29, Vero, 72 h
# How it was run: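 Plaque reduction: Vero-76 at 2x10^5 cells/well grown to confluent monolayers, infected 2 h at 50–100 PFU/well; after removing unadsorbed virus, overlay of D-MEM, 1% inactivated FBS, 0.75% methylcellulose with or without serial compound dilutions; 3 days at 37°C, fixed and stained with crystal violet in 50% ethanol, plaques counted; EC50 by linear regression.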
# [20] = tested on: Staphylococcus epidermidis; assay: Ratio of ciprofloxacin MIC to compound MIC for hospital methicillin-resistant Staphylococcus epidermidis 31/04 after 18 hrs by twofold serial microdilution method; format: functional; how it was run: as §3
# [21] = tested on: Staphylococcus epidermidis; assay: Ratio of ciprofloxacin MIC to compound MIC for hospital methicillin-resistant Staphylococcus epidermidis 63/04 after 18 hrs by twofold serial microdilution method; format: functional; how it was run: as §3
# [22] = tested on: Staphylococcus epidermidis; assay: Ratio of ciprofloxacin MIC to compound MIC for hospital methicillin-resistant Staphylococcus epidermidis 76/04 after 18 hrs by twofold serial microdilution method; format: functional; how it was run: as §3
# [23] = tested on: Human immunodeficiency virus 1; assay: Antiviral activity against HIV1 3B infected in human MT4 cells assessed as protection against virus-induced cytopathogenicity by MTT assay; format: functional, organism-based; conditions: Human immunodeficiency virus 1, 3B
smiles,measurement,setting,value
O=C(O)c1cn(C2CC2)c2cc(N3CCNCC3)c(F)cc2c1=O [CIPROFLOXACIN],MIC,Staphylococcus aureus [1],64 µg/mL
same,MIC,Staphylococcus aureus [2],128 µg/mL
same,zone of inhibition at 400 µg/disc,Bacillus subtilis,40 mm
same,zone of inhibition at 400 µg/disc,Proteus vulgaris,36 mm
same,MIC,[3],64 µg/mL
same,MIC,Staphylococcus aureus [4],8 µg/mL
same,MIC,Staphylococcus aureus [5],128 µg/mL
same,zone of inhibition at 400 µg/disc,[6],30 mm
same,MIC,[7],32 µg/mL
same,zone of inhibition at 400 µg/disc,Staphylococcus aureus [8],26 mm
same,zone of inhibition at 400 µg/disc,Staphylococcus aureus [9],26 mm
same,zone of inhibition at 400 µg/disc,Micrococcus luteus,24 mm
same,MIC,Staphylococcus aureus [10],0.5 µg/mL
same,zone of inhibition at 400 µg/disc,Enterococcus hirae,18 mm
same,zone of inhibition at 400 µg/disc,Staphylococcus aureus [11],22 mm
same,MIC,[12],4 µg/mL
same,zone of inhibition at 400 µg/disc,[13],32 mm
same,zone of inhibition at 400 µg/disc,Bacillus cereus,30 mm
Fc1ccc(NC(=S)Nc2cccc(C(F)(F)F)c2)cc1Cl,MIC,Staphylococcus aureus [1],0.5 µg/mL
same,MIC,Staphylococcus aureus [2],0.5 µg/mL
same,zone of inhibition at 400 µg/disc,Bacillus subtilis,30 mm
same,EC50,Vaccinia virus,> 20 µM
same,zone of inhibition at 400 µg/disc,Proteus vulgaris,14 mm
same,CC50,[14],11 µM
same,MIC,[3],1 µg/mL
same,MIC,Staphylococcus aureus [4],0.25 µg/mL
same,MIC,Staphylococcus aureus [5],1 µg/mL
same,MIC,[15],50 µg/mL
same,zone of inhibition at 400 µg/disc,[6],30 mm
same,MIC,[7],1 µg/mL
same,EC50,Yellow fever virus,> 10 µM
same,zone of inhibition at 400 µg/disc,Staphylococcus aureus [8],27 mm
same,zone of inhibition at 400 µg/disc,Staphylococcus aureus [9],30 mm
same,zone of inhibition at 400 µg/disc,Micrococcus luteus,32 mm
same,CC50,[16],10 µM
same,CC50,[17],20 µM
same,MIC,Staphylococcus aureus [10],1 µg/mL
same,EC50,[18],> 20 µM
same,zone of inhibition at 400 µg/disc,Enterococcus hirae,34 mm
same,Ratio,[19],128
same,zone of inhibition at 400 µg/disc,Staphylococcus aureus [11],30 mm
same,EC50,Coxsackievirus B5,> 20 µM
same,Ratio,[20],128
same,Ratio,[21],128
same,Ratio,[22],128
same,EC50,[23],> 8 µM
same,MIC,[12],0.5 µg/mL
same,zone of inhibition at 400 µg/disc,[13],27 mm
same,zone of inhibition at 400 µg/disc,Bacillus cereus,25 mm
FC(F)(F)c1cccc(NC(=S)NCCc2ccccc2)c1,MIC,Staphylococcus aureus [1],16 µg/mL
same,MIC,Staphylococcus aureus [2],16 µg/mL
same,zone of inhibition at 400 µg/disc,Bacillus subtilis,16 mm
same,EC50,Vaccinia virus,> 46 µM
same,inhibition zone (IZ),Proteus vulgaris,inactive
same,CC50,[14],48 µM
same,MIC,[3],16 µg/mL
same,MIC,Staphylococcus aureus [4],16 µg/mL
same,MIC,Staphylococcus aureus [5],8 µg/mL
same,MIC,[15],50 µg/mL
same,zone of inhibition at 400 µg/disc,[6],14 mm
same,MIC,[7],8 µg/mL
same,EC50,Yellow fever virus,> 29 µM
same,zone of inhibition at 400 µg/disc,Staphylococcus aureus [8],15 mm
same,zone of inhibition at 400 µg/disc,Staphylococcus aureus [9],15 mm
same,zone of inhibition at 400 µg/disc,Micrococcus luteus,18 mm
same,CC50,[16],29 µM
same,CC50,[17],46 µM
same,MIC,Staphylococcus aureus [10],8 µg/mL
same,EC50,[18],> 46 µM
same,zone of inhibition at 400 µg/disc,Enterococcus hirae,17 mm
same,Ratio,[19],128
same,zone of inhibition at 400 µg/disc,Staphylococcus aureus [11],15 mm
same,EC50,Coxsackievirus B5,> 46 µM
same,Ratio,[20],128
same,Ratio,[21],128
same,Ratio,[22],128
same,EC50,[23],> 8.8 µM
same,MIC,[12],8 µg/mL
same,zone of inhibition at 400 µg/disc,[13],17 mm
same,zone of inhibition at 400 µg/disc,Bacillus cereus,16 mm
